Sampled rows, rich in hits. Any-hit rate of the full collection: about 2.9%.
HEK293 NFkB inh: inhibitors of the PMA/ionomycin-induced NF-kB reporter in HEK293 cells; HEK-293 NF-kB luciferase reporter, luminescence; inhibition, % at 3 µM; hit rate 0.21% among 62,000; AID 465;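 active = inhibition above the mean of all tested compounds plus 3 SD, cut at about 40% in these data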
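Reagent: PMA plus ionomycin mix as NF-kB-activating stimulus. Assay system: NF-kB luciferase reporter HEK-293 cells. Technique: luminescence from luciferase substrate reagent. Incubation: 1 h compound pre-incubation, 16 h PMA/ionomycin at 37 °C. Benchmarks: DMSO only as uninhibited control, 10 µM reference inhibitor as full inhibition. Repeats: tested once.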
5HT1E antag: blocks the human 5-HT1E serotonin receptor; CHO 5-HT1E Ga15 NFAT-bla reporter, FRET, antagonist; inhibition, % at 6 µM; hit rate 0.99% among 65,000;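 active = inhibition above a set limit, the mean inhibition across every tested compound plus 3 SD, cut at about 29% in these data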;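 note: signal is the 460 over 535 nm emission ratio of beta-lactamase substrate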
5HT1a antag: antagonists of human 5-HT1a serotonin receptor | inhibition, % at 10 µM | hit rate 0.68% among 62,000 | P08908 | AID 612 | CHO 5-HT1a Ga15 NFAT-bla reporter, antagonist mode;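 active = inhibition above the mean of all tested compounds plus 3 SD, cut at about 43% in these data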;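 note: receptor stimulated by 5-CT agonist at 100 nM near EC80; beta-lactamase reporter measured by ratiometric fluorescence of a cleavable substrate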
Target sequence (P08908 whole entry, looked up): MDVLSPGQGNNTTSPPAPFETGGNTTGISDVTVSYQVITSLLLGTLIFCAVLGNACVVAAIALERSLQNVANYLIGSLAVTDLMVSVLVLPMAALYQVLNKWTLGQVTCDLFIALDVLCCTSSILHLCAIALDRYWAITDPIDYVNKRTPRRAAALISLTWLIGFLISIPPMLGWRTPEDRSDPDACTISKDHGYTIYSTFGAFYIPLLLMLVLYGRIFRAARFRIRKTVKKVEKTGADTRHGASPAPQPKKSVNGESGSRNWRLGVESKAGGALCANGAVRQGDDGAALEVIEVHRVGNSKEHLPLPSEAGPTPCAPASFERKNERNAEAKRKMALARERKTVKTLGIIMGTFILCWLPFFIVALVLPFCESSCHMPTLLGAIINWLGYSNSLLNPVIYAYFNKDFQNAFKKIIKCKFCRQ
SK-BR-3 tox 24h: SK-BR-3 proliferation inhibitors; SK-BR-3 viability, CellTiter-Glo ATP luminescence, 24 h; hits give low values; viability, % at 10 µM; hit rate 0.47% among 41,000; AID 847;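 active = viability at or below the median of all test compounds minus 3 SD, in both replicates if run twice, cut at about 45% in these data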
HTR1A agonist: agonists of human 5-HT1a serotonin receptor. CHO 5-HT1a Ga15 NFAT-bla reporter, FRET ratio; 0% basal, 100% maximal reference agonist. AID 567. P08908. activation, % at 10 µM. hit rate 0.56% among 65,000;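 active = activation above the screen-wide mean activation plus 3 SD, cut at about 19% in these data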
HTR1E agonist: agonists of human 5-HT1E serotonin receptor; P28566; CHO 5-HT1E Ga15 NFAT-bla reporter, FRET; 0% DMSO wells, 100% control agonist wells; activation, % at 6 µM; hit rate 0.69% among 65,000;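 active = activation above a set limit, the screen-wide mean activation plus 3 SD, cut at about 8.5% in these data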
Large screens that a line does not name were inactive.

COC(=O)CCCCC(=O)C1C(=O)CC(C)(C)C(C(=O)OC)C1=O (stereo not drawn)	HTR1A agonist 24
O=C(Nc1ccon1)c1cccc(S(=O)(=O)N2CCCC2)c1	none
CCn1nnc(-c2ccccc2NS(=O)(=O)c2ccc(C(=O)OC)cc2)n1	5HT1E antag 34
N#Cc1sc2nc3c(c(-c4ccco4)c2c1N)CCCC3	5HT1E antag 30.7
CC(C)CCNC(=O)CN(Cc1ccc2c(c1)OCO2)C(=O)Cn1nnc(-c2cccs2)n1	none
N=c1c(C(=O)NC2CCCC2)cc2c(=O)n3ccccc3nc2n1CCN1CCOCC1	HTR1E agonist 18 (no result: SK-BR-3 tox 24h)
CCOc1ccc(CC(=O)N2CCN(c3ccc(N4CCOCC4)nn3)CC2)cc1OCC	none (no result: SK-BR-3 tox 24h)
CC1(C)CC(=O)C(C=Nc2ccccc2)=C(O)C1	none
COc1ccc(C2=CC(c3ccc(Cl)cc3)n3cnnc3N2)cc1OC (stereo not drawn)	5HT1E antag 34.5, SK-BR-3 tox 24h 40.2
COc1ccc(/C=C/C(O)=C2/C(=O)N(C)C3(C)CC2c2ccccc2O3)cc1 (stereo not drawn)	5HT1a antag 45.9 (no result: SK-BR-3 tox 24h)
CC(=O)c1c(C)nc(-c2ccc(Cl)cc2)nc1NC(=O)C(C)C	none
O=C(O)COCc1nc2ccccc2[nH]1	none
O=C(CSc1nnc(-c2ccc(O)cc2)n1Cc1ccco1)N1CCc2ccccc2C1	none
Cc1ccc2nc3c(cc2c1)CN(Cc1ccco1)C(=NCC1CCCO1)S3 (stereo not drawn)	none
Cc1ccc(Cl)cc1N1CCN(C(=O)CCS(=O)(=O)c2cccc3nonc23)CC1	none
N#CCCN(C(=O)CN1C(=O)NC2(CCCC2)C1=O)c1ccccc1F	HTR1A agonist 82 (no result: SK-BR-3 tox 24h)
O=C(N1CCCC1)N1CCN(c2ncnc3c(-c4ccc(Cl)cc4)nsc23)CC1	none
COc1ccc(CNC(=O)C2CCCN2S(=O)(=O)c2ccc(S(=O)(=O)N(C)C)cc2)cc1 (stereo not drawn)	SK-BR-3 tox 24h 33
c1ccc2c(-c3nc4ncccc4o3)cccc2c1	none
Clc1ccc(OCc2nn3c(C4CCCCC4)nnc3s2)cc1	none
CC(C)C(C(=O)N1CCOCC1)N1C(=O)c2ccccc2C1=O (stereo not drawn)	none
N#Cc1c(-c2ccco2)cc(C2CC2)nc1N	none (no result: HEK293 NFkB inh, 5HT1a antag)
CCOC(=O)c1nc(S(C)(=O)=O)ncc1Cl	5HT1E antag 75, 5HT1a antag 86 (no result: SK-BR-3 tox 24h)
Cc1ccc(C2C=C(c3ccccc3OC(F)F)Nc3ncnn32)cc1 (stereo not drawn)	none
COc1ccc(C2C=C(c3ccc(Cl)cc3)Nc3nc(NC(C)=O)nn32)cc1 (stereo not drawn)	none (no result: HEK293 NFkB inh, 5HT1a antag)
O=C(Oc1c(CN2CCOCC2)cc(Cl)c2cccnc12)c1ccc(F)cc1	5HT1E antag 36.7
COc1cc(C(=O)Oc2c(CN3CCOCC3)cc(Cl)c3cccnc23)cc(OC)c1OC	5HT1E antag 38.4 (no result: SK-BR-3 tox 24h)
CCN(CC)CCNc1nc(-c2ccco2)c2c(c1C#N)CC(C)(C)OC2	none (no result: HEK293 NFkB inh, 5HT1a antag)
Cc1ccc(NC(=O)CSc2n[nH]c(-c3ccncc3)n2)cc1C	none
COC(=O)c1ccccc1NC(=O)Nc1cnccn1	none
O=C(NC1=NC2CCCCC2N1)c1ccccc1 (stereo not drawn)	none
CCn1ncc(C2=NOC(C(=O)Nc3cccnc3)C2)c1C (stereo not drawn)	none (no result: SK-BR-3 tox 24h)
O=C1CCCC(O)=C1C=Nc1ccc(O)cc1	5HT1a antag 43 (no result: SK-BR-3 tox 24h)
CCN(Cc1ccccc1)C(c1ccccn1)c1nnnn1C(C)(C)CC (stereo not drawn)	5HT1a antag 45.3
Cc1ccc(-c2csc3ncnc(Sc4nnc(CN5CCCCCC5=O)o4)c23)cc1	5HT1E antag 48, 5HT1a antag 76 (no result: SK-BR-3 tox 24h)
Cc1ccc(-c2nn(C)c(=O)c3ccccc23)cc1S(=O)(=O)NCCO	5HT1E antag 29
Cc1nc2c(C(=O)O)cnn2c(C)c1Cc1ccccc1F	none (no result: SK-BR-3 tox 24h)
CC1=C(C(=O)OC2CCCC2)C(c2ccc(C)o2)C2=C(CC(c3cccs3)CC2=O)N1 (stereo not drawn)	5HT1E antag 39, 5HT1a antag 45
O=C(Oc1ccc2[nH]cc(CCN3C(=O)c4ccccc4C3=O)c2c1)c1ccco1	HTR1E agonist 38.3
Cc1ccc2c(c1)C1OCCC1C1N2C(=O)C2C(C(=O)O)C3C=CC21O3 (stereo not drawn)	HTR1A agonist 20.5
CCCCCCC(=O)c1c(C)[nH]c(C(=O)OCC)c1C	5HT1E antag 36.5 (no result: SK-BR-3 tox 24h)
CCN(CC(=O)Nc1ccc(OC)c(OC)c1)S(=O)(=O)c1ccc(C)cc1	HTR1A agonist 22
O=S(=O)(Nc1cccc2ncccc12)c1cccs1	5HT1E antag 78.7, 5HT1a antag 84.0 (no result: SK-BR-3 tox 24h)
COC(=O)C(CC(=O)c1ccc(Br)cc1)n1ccnc1 (stereo not drawn)	none
CN1/C(=C\C(=O)COc2ccc3c(c2)OCO3)C(C)(C)c2ccccc21	HTR1E agonist 14
O=C(NCCN1CCN(Cc2ccccc2)CC1)C1c2ccccc2C(=O)N2CCc3ccccc3C12 (stereo not drawn)	5HT1a antag 59.3
COc1ccc(C(=O)Oc2c(CN3CCOCC3)cc(Cl)c3cccnc23)cc1	none
Cc1ccc2[nH]c(C)c(CN(C)C3CCN(C)CC3)c(=O)c2c1	SK-BR-3 tox 24h 25.6
O=c1[nH]c(C2CCCN(S(=O)(=O)c3ccccc3)C2)nc2c1nnn2Cc1ccccc1F (stereo not drawn)	SK-BR-3 tox 24h 31
Cc1ccc(-c2nsc3c(N4CCC(C(N)=O)CC4)ncnc23)cc1	HEK293 NFkB inh 42
O=C(CSc1nnc(Cc2cccs2)n1Cc1ccco1)Nc1cc(Cl)cc(Cl)c1	5HT1a antag 46
CN1/C(=C\C(=O)COC(=O)C2COc3ccccc3O2)C(C)(C)c2ccccc21 (stereo not drawn)	none
CC1(C)Cc2c(C#N)c(NCCc3ccccc3)nc(-c3ccco3)c2CO1	HTR1A agonist 49, HTR1E agonist 9.1 (no result: HEK293 NFkB inh, 5HT1a antag)
COc1ccc(CNC(=O)CS(=O)Cc2nc(-c3ccc(C)cc3)oc2C)cc1 (stereo not drawn)	none (no result: SK-BR-3 tox 24h)
Cc1ccc(-c2ccc(/C=N/c3ncn[nH]3)o2)cc1Cl	SK-BR-3 tox 24h 35 (no result: HEK293 NFkB inh, 5HT1a antag)
CC(C)c1ccc(-c2noc(C3CCCN(C(=O)c4ccc(F)cc4F)C3)n2)cc1 (stereo not drawn)	none
CCn1nnc(-c2ccccc2NC(=O)c2ccc(-n3cnnn3)cc2)n1	none
CCOC(=O)N1CCC(NC(=O)c2cc3c(-c4ccc(OC)c(OC)c4)nn(C)c3s2)CC1	5HT1E antag 29 (no result: SK-BR-3 tox 24h)
COc1cccc(Oc2cnc(N)nc2-c2ccc(OC)cc2O)c1	HEK293 NFkB inh 43
CC(=O)NCc1ccc(-c2csc(N)n2)s1	HTR1E agonist 14 (no result: SK-BR-3 tox 24h)
O=C(O)CCN1C(=O)NC2(CCCC2)C1=O	none (no result: SK-BR-3 tox 24h)
